Source: ChEMBL document CHEMBL1821588, “Synthesis and in vivo evaluation of [O-methyl-11C] N-[3,5-dichloro-2-(methoxy)phenyl]-4-(methoxy)-3-(1-piperazinyl)benzenesulfonamide as an imaging probe for 5-HT6 receptors” (Bioorg Med Chem, 2011)

Key:
[1] = Drug uptake in baboon hippocampus at 5 mCi, iv measured during 90 mins; type: ADME, organism-based; conditions: papio anubis, in vivo, 1.5 h
Method in brief: (§1)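 Fasted baboon immobilized with ketamine (10 mg/kg, im), then anesthetized with 1.5–2.0% isoflurane by endotracheal tube and kept at 37 °C. A 10 min transmission scan preceded tracer. Tracer given as 5 ± 1 mCi iv bolus (S.A. 2300 ± 250 Ci/mmol). Emission collected 90 min in 3-D mode on HR+ PET. Arterial samples (30 over 90 min) gave the input function.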

[2] = Drug uptake in baboon cerebellum at 5 mCi, iv measured during 90 mins; type: ADME, organism-based; conditions: papio anubis, in vivo, 1.5 h; method in brief: as §1
[3] = Drug uptake in baboon prefrontal cortex at 5 mCi, iv measured during 90 mins; type: ADME, organism-based; conditions: papio anubis, in vivo, 1.5 h; method in brief: as §1
[4] = Metabolic stability in baboon plasma assessed as unchanged radioligand at 90 mins by HPLC; type: ADME, cell-free; conditions: papio anubis, read-out: Stability
Method in brief: (§2)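 Arterial blood sampled at 2, 6, 12, 30, 60 and 90 min post-injection and spun; 0.5 ml plasma mixed with 0.7 ml acetonitrile, vortexed, centrifuged 14,000 rpm 4 min. Supernatant run on reverse-phase ODS HPLC (acetonitrile/0.1 M ammonium formate 35:65, 2 ml/min) with radioactivity detection. Parent percentage corrected for background and decay; QC tracer sample injected at start and end.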

[5] = Drug uptake in baboon temporal cortex at 5 mCi, iv measured during 90 mins; type: ADME, organism-based; conditions: papio anubis, in vivo, 1.5 h; method in brief: as §1
[6] = Metabolic stability in baboon plasma assessed as unchanged radioligand at 30 mins by HPLC; type: ADME, cell-free; conditions: papio anubis, read-out: Stability; method in brief: as §2
[7] = Drug uptake in baboon amygdala at 5 mCi, iv measured during 90 mins; type: ADME, organism-based; conditions: papio anubis, in vivo, 1.5 h; method in brief: as §1
[8] = Metabolic stability in baboon plasma assessed as unchanged radioligand at 2 mins by HPLC; type: ADME, cell-free; conditions: papio anubis, read-out: Stability; method in brief: as §2
[9] = Metabolic stability in baboon plasma assessed as unchanged radioligand at 12 mins by HPLC; type: ADME, cell-free; conditions: papio anubis, read-out: Stability; method in brief: as §2
[10] = Fraction unbound in baboon plasma by HPLC; type: ADME, cell-free; conditions: papio anubis
[11] = Metabolic stability in baboon plasma assessed as unchanged radioligand at 60 mins by HPLC; type: ADME, cell-free; conditions: papio anubis, read-out: Stability; method in brief: as §2
[12] = Fraction unbound in human plasma by HPLC; type: ADME, cell-free
[13] = Metabolic stability in baboon plasma assessed as unchanged radioligand at 4 mins by HPLC; type: ADME, cell-free; conditions: papio anubis, read-out: Stability
[14] = Drug uptake in baboon pareital cortex at 5 mCi, iv measured during 90 mins; type: ADME, organism-based; conditions: papio anubis, in vivo, 1.5 h; method in brief: as §1
[15] = Drug uptake in baboon striatum at 5 mCi, iv measured during 90 mins; type: ADME, organism-based; conditions: papio anubis, in vivo, 1.5 h; method in brief: as §1
[16] = Drug uptake in baboon parahippocampal gyrus at 5 mCi, iv measured during 90 mins; type: ADME, organism-based; conditions: papio anubis, in vivo, 1.5 h; method in brief: as §1
[17] = Drug uptake in baboon anterior cingulate at 5 mCi, iv measured during 90 mins; type: ADME, organism-based; conditions: papio anubis, in vivo, 1.5 h; method in brief: as §1

- Drug uptake [1]: Active
- Drug uptake [2]: Not Active
- Drug uptake [3]: Not Active
- remaining at 1.5 h [4]: 27%
- Drug uptake [5]: Active
- remaining at 0.5 h [6]: 45%
- Drug uptake [7]: Active
- remaining at 2 min [8]: 99%
- remaining at 0.2 h [9]: 71%
- fraction unbound [10]: 0.05
- remaining at 1 h [11]: 32%
- fraction unbound [12]: 0.01
- remaining at 4 min [13]: 94%
- Drug uptake [14]: Active
- Drug uptake [15]: Not Active
- Drug uptake [16]: Active
- Drug uptake [17]: Not Active
SMILES: COc1ccc(S(=O)(=O)Nc2cc(Cl)cc(Cl)c2O[11CH3])cc1N1CCNCC1
